Screening results as filed in PubChem.
Shown are actives, neighbours in structure and some others; about 5.8% of the full set was active somewhere.
HIV Rev-RRE inh = inhibitors of HIV-1 Rev-RRE RNA interaction; P05866; Rev peptide-RRE RNA binding, FRET; inhibition, % at 8 µM; hit rate 0.79% among 97,000;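 active = inhibition above the screen-wide mean plus 3 SD, cut at about 35% in these data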;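 note: 0% = median DMSO wells and 100% = median Neomycin B control wells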
Target sequence (P05866 whole entry, looked up): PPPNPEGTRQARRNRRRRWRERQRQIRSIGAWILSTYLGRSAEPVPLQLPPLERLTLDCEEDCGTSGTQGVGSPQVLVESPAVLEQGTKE
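Test system – labelled RRE RNA duplex and labelled Rev peptide · Signal – fluorescein-to-Cy5 FRET, 480 nm excitation · Evaluation – % inhibition of FRET ratio versus controls · Benchmarks – DMSO low control, neomycin B high control · Incubation – 5 min RNA-compound premix plus 15 min binding step, 25 °C · Medium – HEPES pH 7.5 salt buffer with EDTA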
PTK2B oligo ant = antagonists of human Pyk2 oligomerization. Q14289. Q293 cells, Pyk2 FERM NanoBiT luminescence; stronger effect = lower value. z-score (the deposit names both 25 µM and 10 µM). hit rate 0.83% among 99,000;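 active = Z-score of -3 or lower, scaled per plate to the spread of control and sample wells; inactive = z-score above -3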;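 note: negative z-score means lost luminescence so less FERM oligomerization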
PLK1 kinase inh = blocks human PLK1 kinase activity. P53350. AID 619. recombinant PLK1 kinase, TR-FRET peptide phosphorylation. hit rate 0.53% among 97,000. inhibition, % at 10 µM;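 active = inhibition of 50% or more in the single-concentration screen; inactive = inhibition below 50%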;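 note: 0% = DMSO max control and 100% = H-89 dihydrochloride min control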
FAK blocker = blocks human focal adhesion kinase activity. AID 727. hit rate 0.84% among 97,000. inhibition, %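 (tested at 7 µM)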. biochemical FAK kinase activity assay; in the data active = inhibition above about 19%;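 note: 0% = DMSO and 100% = reference compound high control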
Cav3 T inh = blocks human Cav3.2 T-type calcium channel. O95180. Cav3.2-expressing cells, Fluo-4 calcium fluorescence FDSS; stronger effect = lower value. B-score at 10 µM. hit rate 4% among 100,000;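 active = single-dose well whose peak fluorescence ratio is a statistical outlier from its plate by either plate-standardised score or position-corrected B-score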
PLK1 PBD inh = blocks phosphopeptide binding to human Plk1 polo box domain; P53350; Plk1 PBD phosphopeptide binding, fluorescence polarization; inhibition, %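 (tested at about 20 µM)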; hit rate 0.13% among 97,000; in the data active = inhibition above about 34%, passing the limit was not always enough
Starred values were filed as active, the others as inactive; nt = no result given; [ ] = remark or other dose.

SMILES	HIV Rev-RRE inh	PTK2B oligo ant	PLK1 kinase inh	FAK blocker	Cav3 T inh	PLK1 PBD inh
COc1cc(/C=C2/CCC/C(=C\c3cc(O)c(OC)c(Cl)c3)C2=O)cc(Cl)c1O	-2	-4.2*	5	-8	2.1	-53
COC(=O)CSc1nc(C)cc(Oc2ccccc2)n1	2	nt	59*	0	0.4	-4
COc1ccc(N2C(=O)[C@@H]3[C@H](C2=O)[C@H]2c4ccccc4C=CN2[C@@H]3C(=O)Nc2ccccc2)cc1	119*[fluorescence artefact?]	-1.5	-12	5	-3.2	-154
CCOc1ccc(NC(=O)CSc2n[nH]c(=O)n2-c2ccccc2)cc1	6	-0.58	-15	-1	-0.2	17
S=C(NC1CCCCC1)N(CCc1nc2ccccc2[nH]1)C1CCCC1	-6	-1.1	-1	7	-8.3*	14
Cc1oc(-c2ccccc2F)nc1CS(=O)CC(=O)NCc1cccs1 (stereo unspecified)	1	nt	62*	1	0.11	-6
Cc1ccc(-c2nc3ccc(NS(=O)(=O)c4ccccc4)cc3[nH]2)o1	2	-0.83	-11	7	nt	0
CC(C(=O)N1CCN(c2ccc(Cl)cc2)CC1)c1ncc(C(F)(F)F)cc1Cl (stereo unspecified)	0	0.6	-10	-6	-2.1	1
Cc1ccc(CSCC(=O)N2CCOCC2)cc1	3	0.74	2	-1	0.003	-10
COc1ccc(-c2nnc(SCC(=O)c3ccc(C)o3)o2)cc1	0	1.6	-10	1	0.16	-3
Cc1ccc(/C=C2\SC(=S)N(c3c(C)n(C)n(-c4ccccc4)c3=O)C2=O)cc1	8	-0.33	-11	0	-5*	3
O=C(c1cc2sccc2n1Cc1ccccc1)N1CCc2ccccc21	9	-1.4	-2	2	-1.6	1
COCCn1nnnc1C(C(C)C)N(Cc1ccccc1)Cc1cc2cc(OC)ccc2[nH]c1=O (stereo unspecified)	nt	-0.53	nt	nt	-4*	nt
Fc1ccc(NC(=S)Nc2ccc(Br)cc2)cc1	nt	1.1	nt	nt	nt	nt
Cc1ccccc1N(C(=O)Cn1nnc(-c2cccs2)n1)C(C(=O)NCCC(C)C)c1ccco1 (stereo unspecified)	6	-1.4	-4	1	-3.5*	3
S=C(NCc1cccs1)Nc1cccc(Cl)c1	-1	-0.86	-5	10	-1.1	-2
O=C(CSc1nnc(COc2ccccc2)n1-c1ccccc1)c1cccs1	nt	-0.41	nt	nt	-6.9*	nt
CC(=O)c1ccccc1OCCn1nnc(-c2ccc(C)cc2)n1	18	-2.2	-9	5	-5.1*	-10
O=C(c1sc2cccc(F)c2c1Cl)N1CCN(c2ncccn2)CC1	nt	-0.68	nt	nt	nt	nt
CCOC(=O)c1c(NC(=O)C(F)(OC)C(F)(F)F)sc2c1CCN(C)C2 (stereo unspecified)	56*	-0.69	-12	-5	0.0084	-4
CCCCN1C(=O)/C(=C/C=C2\N(C)c3ccccc3C2(C)C)SC1=S	140*[fluorescence artefact?]	nt	-39	4	-4.7*	-260
CCOC(=O)N=S(=O)(Oc1ccc([N+](=O)[O-])cc1)c1ccc(Cl)cc1 (stereo unspecified)	12	0.44	-14	1	-4.2*	9
Cc1cc(C)n(-c2nc3ccccc3c(=O)n2OCC(=O)Nc2c(C)cccc2C)n1	10	-0.02	-9	0	nt	-15
COc1ccc(-c2ccncc2)cc1OC	nt	nt	nt	nt	0.26	nt
CCOC(=O)Cn1c(=O)oc2cc(S(=O)(=O)NCCc3ccc(OCC)c(OCC)c3)ccc21	5	2.1	-8	-4	0.56	-7
CCCCSc1nc2sc3c(c2c(=O)[nH]1)CCC3	2	1.2	-9	-3	0.061	21
CCOc1ccc(Br)cc1C1C(C(=O)OC)=C(N)Oc2cc(N(C)C)ccc21 (stereo unspecified)	38*	-1.3	-5	2	-2.6	-2
CC(C)NC(=O)COc1ccc(/C=N/NS(=O)(=O)c2ccccc2)cc1	-2	0.56	-5	-4	-1.1	-2
